Values after ≈ are worked out from the molar mass of the structure shown.
Legend:
Klebsiella pneumoniae [1] = assay: Antibacterial activity against multidrug resistant Klebsiella pneumoniae ATCC43816 assessed as inhibition of bacterial growth incubated for 24 hrs in M9-MOPS medium by twofold serial dilution method; type: functional
Klebsiella pneumoniae [2] = assay: Antibacterial activity against multidrug resistant Klebsiella pneumoniae ATCC43816 assessed as inhibition of bacterial growth incubated for 24 hrs in MHI medium by twofold serial dilution method; type: functional
Klebsiella aerogenes [3] = assay: Antibacterial activity against multidrug resistant Klebsiella aerogenes ATCC13048 assessed as inhibition of bacterial growth incubated for 24 hrs in M9-MOPS medium by twofold serial dilution method; type: functional
Klebsiella aerogenes [4] = assay: Antibacterial activity against multidrug resistant Klebsiella […] assessed as inhibition of bacterial growth incubated for 24 hrs in MHI medium by twofold serial dilution method; type: functional
Klebsiella pneumoniae [5] = assay: Antibacterial activity against multidrug resistant Klebsiella pneumoniae ATCC13883 assessed as inhibition of bacterial growth incubated for 24 hrs in M9-MOPS medium by twofold serial dilution method; type: functional
Klebsiella pneumoniae [6] = assay: Antibacterial activity against multidrug resistant Klebsiella pneumoniae ATCC13883 assessed as inhibition of bacterial growth incubated for 24 hrs in MHI medium by twofold serial dilution method; type: functional
Pseudomonas aeruginosa [7] = assay: Antibacterial activity against multidrug resistant Pseudomonas aeruginosa BAA 2109 assessed as inhibition of bacterial growth incubated for 24 hrs in […] medium by twofold serial dilution method; type: functional
Pseudomonas aeruginosa [8] = assay: Antibacterial activity against multidrug resistant Pseudomonas aeruginosa BAA 2109 assessed as inhibition of bacterial growth incubated for 24 hrs in MHI medium by twofold serial dilution method; type: functional
Pseudomonas aeruginosa [9] = assay: Antibacterial activity against multidrug resistant Pseudomonas aeruginosa BAA 2108 assessed as inhibition of bacterial growth incubated for 24 hrs in M9-MOPS medium by twofold serial dilution method; type: functional
Pseudomonas aeruginosa [10] = assay: Antibacterial activity against multidrug resistant Pseudomonas aeruginosa BAA 2108 assessed as inhibition of bacterial growth incubated for 24 hrs in MHI medium by twofold serial dilution method; type: functional
Acinetobacter baumannii [11] = assay: Antibacterial activity against multidrug resistant Acinetobacter baumannii Ab5075 assessed as inhibition of bacterial growth incubated for 24 hrs in M9-MOPS medium by twofold serial dilution method; type: functional
Acinetobacter baumannii [12] = assay: Antibacterial activity against multidrug resistant Acinetobacter baumannii Ab5075 assessed as inhibition of bacterial growth incubated for 24 hrs in MHI medium by twofold serial dilution method; type: functional
Acinetobacter baumannii [13] = assay: Antibacterial activity against multidrug resistant Acinetobacter baumannii AYE assessed as inhibition of bacterial growth incubated for 24 hrs in M9-MOPS medium by twofold serial dilution method; type: functional
Acinetobacter baumannii [14] = assay: Antibacterial activity against multidrug resistant Acinetobacter baumannii AYE assessed as inhibition of bacterial growth incubated for 24 hrs in MHI medium by twofold serial dilution method; type: functional
Acinetobacter baumannii [15] = assay: Antibacterial activity against efflux pump lacking Acinetobacter baumannii assessed as inhibition of bacterial growth; type: functional, organism-based
Acinetobacter baumannii [16] = assay: Antibacterial activity against efflux pump lacking/recombinant OM pore producing Acinetobacter baumannii assessed as inhibition of bacterial growth; type: functional, organism-based
Acinetobacter baumannii [17] = assay: Antibacterial activity against recombinant OM pore producing Acinetobacter baumannii assessed as inhibition of bacterial growth; type: functional, organism-based
Acinetobacter baumannii [18] = assay: Antibacterial activity against wild type Acinetobacter baumannii assessed as inhibition of bacterial growth; type: functional, organism-based
Escherichia coli [19] = assay: Antibacterial activity against wild type Escherichia coli assessed as inhibition of bacterial growth; type: functional, organism-based
Escherichia coli [20] = assay: Antibacterial activity against recombinant OM pore producing Escherichia coli assessed as inhibition of bacterial growth; type: functional, organism-based
Escherichia coli [21] = assay: Antibacterial activity against efflux pump lacking Escherichia coli assessed as inhibition of bacterial growth; type: functional, organism-based
Escherichia coli [22] = assay: Antibacterial activity against efflux pump lacking/recombinant OM pore producing Escherichia coli assessed as inhibition of bacterial growth; type: functional, organism-based
Pseudomonas aeruginosa [23] = assay: Antibacterial activity against wild type Pseudomonas aeruginosa assessed as inhibition of bacterial growth; type: functional, organism-based
Pseudomonas aeruginosa [24] = assay: Antibacterial activity against recombinant OM pore producing Pseudomonas aeruginosa assessed as inhibition of bacterial growth; type: functional, organism-based
Pseudomonas aeruginosa [25] = assay: Antibacterial activity against efflux pump lacking Pseudomonas aeruginosa assessed as inhibition of bacterial growth; type: functional, organism-based
Pseudomonas aeruginosa [26] = assay: Antibacterial activity against efflux pump lacking/recombinant OM pore producing Pseudomonas aeruginosa assessed as inhibition of bacterial growth; type: functional, organism-based
Acinetobacter baumannii [27] = assay: Antibacterial activity against efflux pump lacking/recombinant OM pore producing Acinetobacter baumannii incubated for 24 hrs by twofold serial dilution method; type: functional
Procedure, shortened: (§1)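 MICs by twofold serial dilution in 96-well plates from 10 mM DMSO stocks. Cultures grown in the indicated media; for E. coli, A. baumannii and P. aeruginosa, inducers were 0.1% arabinose, 1% arabinose and 0.1 mM IPTG respectively.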

Escherichia coli [28] = assay: Antibacterial activity against efflux pump lacking/recombinant OM pore producing Escherichia coli incubated for 24 hrs by twofold serial dilution method; type: functional
Procedure, shortened: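 E. coli efflux-knockout/hyperporinated strain grown in M9 medium with 50 mM MOPS (pH 7.2) and 0.2% xylose. OM pore induced with 0.1% arabinose. Compounds come from 10 mM DMSO stocks and are twofold serially diluted in 96-well plates.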

Pseudomonas aeruginosa [29] = assay: Antibacterial activity against efflux pump lacking/recombinant OM pore producing Pseudomonas aeruginosa incubated for 24 hrs by twofold serial dilution method; type: functional; procedure, shortened: as §1
Escherichia coli [30] = assay: Antibacterial activity against Escherichia coli SQ110 DTC G2032A incubated for 24 hrs by twofold serial dilution method; type: functional
Procedure, shortened: (§2)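 E. coli SQDTC (TolC-deficient, single rRNA operon) carrying LZD-resistant 23S rRNA substitutions. Compounds come from 10 mM DMSO stocks and are twofold serially diluted in 96-well plates.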

Staphylococcus aureus = assay: Antibacterial activity against Staphylococcus aureus ATCC 25923 incubated for 24 hrs by twofold serial dilution method; type: functional; procedure, shortened: as §1
Escherichia coli [31] = assay: Antibacterial activity against Escherichia coli SQ110 DTC incubated for 24 hrs by twofold serial dilution method; type: functional; procedure, shortened: as §1
Escherichia coli [32] = assay: Antibacterial activity against Escherichia coli SQ110 incubated for 24 hrs by twofold serial dilution method; type: functional; procedure, shortened: as §1
Escherichia coli [33] = assay: Antibacterial activity against Escherichia coli SQ110 DTC C2610A incubated for 24 hrs by twofold serial dilution method; type: functional; procedure, shortened: as §2
Pseudomonas aeruginosa [34] = assay: Selectivity ratio of IC50 for efflux pump lacking Pseudomonas aeruginosa to IC50 for efflux pump lacking/OM pore producing Pseudomonas aeruginosa; type: functional
Procedure, shortened: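 OM impact ratio (E/PE) is the M9-MOPS growth IC50 in the efflux-lacking strain divided by that in the efflux-lacking/pore-producing strain.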

Pseudomonas aeruginosa [35] = assay: Selectivity ratio of IC50 for OM pore producing Pseudomonas aeruginosa to IC50 for efflux pump lacking/OM pore producing Pseudomonas aeruginosa; type: functional
Procedure, shortened: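 Efflux impact ratio (P/PE) is the M9-MOPS growth IC50 in the pore-producing strain divided by that in the efflux-lacking/pore-producing strain.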

Klebsiella pneumoniae [36] = assay: Antibacterial activity against multidrug resistant Klebsiella pneumoniae ATCC43816 assessed as inhibition of bacterial growth incubated for 24 hrs in MHI medium by twofold serial dilution method; conditions: ATCC43816, 24 h

Structure (SMILES) | MIC (Klebsiella pneumoniae [1]) [µM] | MIC (Klebsiella pneumoniae [2]) [µM] | MIC (Klebsiella aerogenes [3]) [µM] | MIC (Klebsiella pneumoniae [5]) [µM] | MIC (Klebsiella pneumoniae [6]) [µM] | MIC (Pseudomonas aeruginosa [7]) [µM] | MIC (Pseudomonas aeruginosa [8]) [µM] | MIC (Pseudomonas aeruginosa [9]) [µM] | MIC (Pseudomonas aeruginosa [10]) [µM] | MIC (Acinetobacter baumannii [11]) [µM] | MIC (Acinetobacter baumannii [12]) [µM] | MIC (Acinetobacter baumannii [13]) [µM] | MIC (Acinetobacter baumannii [14]) [µM] | IC50 (Acinetobacter baumannii [15]) [µM] | IC50 (Acinetobacter baumannii [16]) [µM] | IC50 (Acinetobacter baumannii [17]) [µM] | IC50 (Acinetobacter baumannii [18]) [µM] | IC50 (Escherichia coli [19]) [µM] | IC50 (Escherichia coli [20]) [µM] | IC50 (Escherichia coli [21]) [µM] | also measured
O=C1O[C@@H](CO)CN1c1ccc(-c2ccncc2)c(F)c1 | 200 (≈ 57.7 µg/mL) | > 200 | 200 (≈ 57.7 µg/mL) | 100 (≈ 28.8 µg/mL) | 200 (≈ 57.7 µg/mL) | > 200 | > 200 | ≥ 200 | ≥ 200 | 100 (≈ 28.8 µg/mL) | > 200 | 100 (≈ 28.8 µg/mL) | > 200 | 1.4 | 1.4 | 16.5 | 16.5 | 44.3 | 5.6 | 0.8 | MIC (Klebsiella aerogenes [4]): 200 µM (≈ 57.7 µg/mL); IC50 (Escherichia coli [22]): 1.3 µM; IC50 (Pseudomonas aeruginosa [23]): 44.2 µM; IC50 (Pseudomonas aeruginosa [24]): 48.2 µM; IC50 (Pseudomonas aeruginosa [25]): 8.1 µM; IC50 (Pseudomonas aeruginosa [26]): 2900 nM; MIC (Acinetobacter baumannii [27]): 6.25 µM; MIC (Escherichia coli [28]): 6.25 µM; MIC (Pseudomonas aeruginosa [29]): 3.12 µM; MIC (Escherichia coli [30]): 25 µM (≈ 7.21 µg/mL); MIC (Staphylococcus aureus): 1.56 µM (≈ 0.45 µg/mL); MIC (Escherichia coli [31]): 6.25 µM (≈ 1.8 µg/mL); MIC (Escherichia coli [32]): > 100 µM; MIC (Escherichia coli [33]): 6.25 µM (≈ 1.8 µg/mL)
NCc1ccc(-c2ccc(N3C[C@H](CO)OC3=O)cc2F)cc1O | 100 (≈ 33.2 µg/mL) | > 200 | 12.5 (≈ 4.15 µg/mL) | 50 (≈ 16.6 µg/mL) | > 200 | > 200 | > 200 | > 200 | > 200 | > 200 | > 200 | > 200 | > 200 | 15.4 | 15.4 | 37.6 | 37.6 | 66.1 | 23.3 | 10 | MIC (Klebsiella aerogenes [4]): 200 µM (≈ 66.5 µg/mL); IC50 (Escherichia coli [22]): 10.3 µM; IC50 (Pseudomonas aeruginosa [23]): 55.9 µM; IC50 (Pseudomonas aeruginosa [24]): 40.8 µM; IC50 (Pseudomonas aeruginosa [25]): 2.2 µM; IC50 (Pseudomonas aeruginosa [26]): 200 nM; MIC (Acinetobacter baumannii [27]): 25 µM; MIC (Escherichia coli [28]): 50 µM; MIC (Pseudomonas aeruginosa [29]): 6.25 µM; MIC (Escherichia coli [30]): 100 µM (≈ 33.2 µg/mL); MIC (Escherichia coli [31]): 25 µM (≈ 8.31 µg/mL); MIC (Escherichia coli [32]): > 100 µM; MIC (Escherichia coli [33]): 50 µM (≈ 16.6 µg/mL)
CC(=O)NC[C@H]1CN(c2ccc(N3CCOCC3)c(F)c2)C(=O)O1 [LINEZOLID] | > 200 | > 200 | > 200 | ≥ 200 | > 200 | > 200 | > 200 | > 200 | > 200 | ≥ 200 | > 200 | 200 (≈ 67.5 µg/mL) | > 200 | 4.9 | 4 | 9.2 | 33.4 | > 100 | 18 | 8.7 | IC50 (Escherichia coli [22]): 9.3 µM; IC50 (Pseudomonas aeruginosa [23]): > 100 µM; IC50 (Pseudomonas aeruginosa [24]): 19.8 µM; IC50 (Pseudomonas aeruginosa [25]): 24.7 µM; IC50 (Pseudomonas aeruginosa [26]): 1700 nM; MIC (Acinetobacter baumannii [27]): 25 µM; MIC (Escherichia coli [28]): 25 µM; MIC (Pseudomonas aeruginosa [29]): 12.5 µM; MIC (Escherichia coli [30]): > 100 µM; MIC (Staphylococcus aureus): 6.25 µM (≈ 2.11 µg/mL); MIC (Escherichia coli [31]): 25 µM (≈ 8.43 µg/mL); MIC (Escherichia coli [32]): > 100 µM; MIC (Escherichia coli [33]): 50 µM (≈ 16.9 µg/mL); Ratio IC50 (Pseudomonas aeruginosa [34]): 15; Ratio IC50 (Pseudomonas aeruginosa [35]): 12; MIC (Klebsiella pneumoniae [36]): > 200 µM
NCc1ccc(-c2ccc(N3C[C@H](CO)OC3=O)cc2F)cc1 | 200 (≈ 63.3 µg/mL) | > 200 | 100 (≈ 31.6 µg/mL) | 100 (≈ 31.6 µg/mL) | > 200 | > 200 | > 200 | > 200 | > 200 | > 200 | > 200 | > 200 | > 200 | 17.7 | 8.2 | 14.3 | 54.5 | 18.1 | 2.6 | 1.7 | IC50 (Escherichia coli [22]): 2.6 µM; IC50 (Pseudomonas aeruginosa [23]): 23 µM; IC50 (Pseudomonas aeruginosa [24]): 26.3 µM; IC50 (Pseudomonas aeruginosa [25]): 3.3 µM; IC50 (Pseudomonas aeruginosa [26]): 8100 nM; MIC (Acinetobacter baumannii [27]): 25 µM; MIC (Escherichia coli [28]): > 100 µM; MIC (Pseudomonas aeruginosa [29]): 12.5 µM; MIC (Escherichia coli [30]): 100 µM (≈ 31.6 µg/mL); MIC (Staphylococcus aureus): 6.25 µM (≈ 1.98 µg/mL); MIC (Escherichia coli [31]): 50 µM (≈ 15.8 µg/mL); MIC (Escherichia coli [32]): > 100 µM; MIC (Escherichia coli [33]): 50 µM (≈ 15.8 µg/mL); MIC (Klebsiella pneumoniae [36]): > 200 µM

From ChEMBL document CHEMBL5104202, “Structure-Uptake Relationship Studies of Oxazolidinones in Gram-Negative ESKAPE Pathogens” (J Med Chem, 2022)
